Reference: ChEMBL document CHEMBL1955860, “Design, synthesis, and biological evaluation of 4-arylmethyl-1-phenylpyrazole and 4-aryloxy-1-phenylpyrazole derivatives as novel androgen receptor antagonists” (Bioorg Med Chem, 2012)

Legend:
[1] = Anticancer activity against human LNCaP-hr cells assessed as prostate specific antigen level at 1 uM after 3 days by enzyme immunoassay relative to control; type: functional
In short: (§1)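 LNCaP-hr cells (CRPC model, T877A AR) seeded at 40,000 cells/well in phenol red-free RPMI1640 with 10% DCC-FBS; compounds at 1–10 µM added next day; secreted PSA measured and expressed as % of control; n = 3.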

[2] = Anticancer activity against human LNCaP-hr cells assessed as prostate specific antigen level at 10 uM after 3 days by enzyme immunoassay relative to control; type: functional; in short: as §1
[3] = Anticancer activity against human LNCaP-hr cells xenografted in BALB/c athymic nude mouse assessed as change in tumor volume at 20 mg/kg, po bid after 28 days relative to control; type: functional
In short: (§2)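 Mice castrated, then given LNCaP-hr cells (5 × 10⁷ cells/mL in PBS/Matrigel 1:1) s.c. in flank the same day; grouped at ~100–300 mm³ tumor volume (n = 6/group); from next day, oral dosing in 0.5% methylcellulose vehicle, bid or qd, 28 days. T/C% = tumor volume increase in treated/vehicle group × 100; serum/plasma PSA at end by ELISA.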

[4] = Anticancer activity against human LNCaP-hr cells xenografted in BALB/c athymic nude mouse assessed as change in tumor volume at 40 mg/kg, po bid after 28 days relative to control; type: functional; in short: as §2
[5] = Anticancer activity against human LNCaP-hr cells xenografted in BALB/c athymic nude mouse assessed as prostate specific antigen level in plasma at 20 mg/kg, po bid after 28 days relative to control; type: functional; in short: as §2
[6] = Anticancer activity against human LNCaP-hr cells xenografted in BALB/c athymic nude mouse assessed as prostate specific antigen level in plasma at 40 mg/kg, po bid after 28 days relative to control; type: functional; in short: as §2
Mus musculus [7] = assay: Toxicity in athymic nude BALB/c mouse xenografted with human LNCaP-hr cells assessed as body weight loss at 20 mg/kg, po bid after 28 days; type: organism-based; set-up: dose 20 mg/kg, route oral; details: in vivo
In short: (§3)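 Castrated mice bearing s.c. LNCaP-hr xenografts (n = 6/group), dosed orally twice daily for 28 days in 0.5% methylcellulose vehicle; body weight tracked over the treatment period versus castration + vehicle controls.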

Mus musculus [8] = assay: Toxicity in athymic nude BALB/c mouse xenografted with human LNCaP-hr cells assessed as body weight loss at 40 mg/kg, po bid after 28 days; type: organism-based; set-up: dose 40 mg/kg, route oral; details: in vivo; in short: as §3
Mus musculus [9] = assay: Toxicity in athymic nude BALB/c mouse xenografted with human LNCaP-hr cells assessed as body weight loss at 50 mg/kg, po bid after 28 days; type: organism-based; set-up: dose 50 mg/kg, route oral; details: in vivo; in short: as §3
[10] = Anticancer activity against human LNCaP-hr cells xenografted in BALB/c athymic nude mouse assessed as change in tumor volume at 50 mg/kg, po bid after 28 days relative to control; type: functional; in short: as §2
[11] = Anticancer activity against human LNCaP-hr cells xenografted in BALB/c athymic nude mouse assessed as prostate specific antigen level in plasma at 50 mg/kg, po bid after 28 days relative to control; type: functional; in short: as §2
[12] = Anticancer activity against human LNCaP-hr cells xenografted in BALB/c athymic nude mouse assessed as change in tumor volume at 100 mg/kg, po qd after 28 days relative to control; type: functional; in short: as §2
[13] = Anticancer activity against human LNCaP-hr cells xenografted in BALB/c athymic nude mouse assessed as prostate specific antigen level in plasma at 100 mg/kg, po qd after 28 days relative to control; type: functional; in short: as §2

| SMILES | Activity [1] | Activity [2] | further results |
| --- | --- | --- | --- |
| Cc1nn(-c2ccc(C#N)c(Cl)c2)c(C)c1Cc1ccc(C(=O)NC(C)(C)C)cc1 | 33% | 57% | – |
| Cc1nn(-c2ccc(C#N)c(Cl)c2)c(C)c1Cc1ccc(C(=O)NCC(C)(C)O)cc1 | 27% | 31% | T/C [3]: 15%; T/C [4]: 3%; T/C [5]: 88%; T/C [6]: 23%; Activity (Mus musculus [7]): Non-toxic; Activity (Mus musculus [8]): Non-toxic; Activity (Mus musculus [9]): Non-toxic |
| Cc1nn(-c2ccc(C#N)c(Cl)c2)c(C)c1Cc1ccc(C(=O)N2CCOCC2)cc1 | 35% | – | – |
| Cc1nn(-c2ccc(C#N)c(Cl)c2)c(C)c1Oc1ccc(C(=O)NCC(C)(C)O)cc1 | 33% | >100% | – |
| Cc1nn(-c2ccc(C#N)c(Cl)c2)c(C)c1Cc1cccc(C(N)=O)c1 | 21% | 35% | – |
| Cc1nn(-c2ccc(C#N)c(Cl)c2)c(C)c1Cc1ccc(C(N)=O)cc1 | 76% | – | – |
| Cc1nn(-c2ccc(C#N)c(Cl)c2)c(C)c1Cc1ccc(C(=O)N(C)C)cc1 | 21% | – | – |
| Cc1nn(-c2ccc(C#N)c(Cl)c2)c(C)c1Cc1ccc(C(=O)NCCO)cc1 | 33% | – | – |
| Cc1nn(-c2ccc(C#N)c(Cl)c2)c(C)c1Oc1ccc(C(=O)N2CCOCC2)cc1 | 22% | 22% | – |
| CC(=O)Nc1ccc(Oc2c(C)nn(-c3ccc(C#N)c(Cl)c3)c2C)nc1 | 8% | 14% | – |
| Cc1nn(-c2ccc(C#N)c(Cl)c2)c(C)c1Oc1ccc(NC(=O)C(C)(C)C)cn1 | 8% | 5% | T/C [10]: 2%; T/C [11]: 17% |
| CC(=O)Nc1ccc(Oc2c(C)nn(-c3ccc(C#N)c(Cl)c3)c2C)cn1 | 11% | 39% | – |
| CC(O)(CS(=O)(=O)c1ccc(F)cc1)C(=O)Nc1ccc(C#N)c(C(F)(F)F)c1 (configuration not stated) [BICALUTAMIDE] | – | >100% | T/C [12]: 37%; T/C [13]: 142% |
